Source: ChEMBL document CHEMBL1629670, “In vitro activities of retigeric acid B alone and in combination with azole antifungal agents against Candida albicans” (2009)
In brackets after ≈: the same amount, converted by molar mass.

How the values were obtained:
Format in all cases: functional
Candida albicans [1] = test: Antifungal activity against Candida albicans CA1 after 48 hrs by broth microdilution method; conditions: CA1, 48 h
How it was run: (§1)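 CLSI M27-A2 broth microdilution of clinical isolates in RPMI 1640 buffered to pH 7.0 with 0.165 M MOPS. Final inoculum 0.5 x 10^3 to 2.5 x 10^3 cells/ml, incubated 35°C for 48 h. Growth read as OD490 with background subtracted. MIC taken as the lowest drug concentration giving 80% growth reduction versus drug-free control. Run in triplicate.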

Candida albicans [2] = test: Antifungal activity against Candida albicans CA2 after 48 hrs by broth microdilution method; conditions: CA2, 48 h; how it was run: as §1
Candida albicans [3] = test: Antifungal activity against Candida albicans CA3 after 48 hrs by broth microdilution method; conditions: CA3, 48 h; how it was run: as §1
Candida albicans [4] = test: Antifungal activity against Candida albicans CA4 after 48 hrs by broth microdilution method; conditions: CA4, 48 h; how it was run: as §1
Candida albicans [5] = test: Antifungal activity against Candida albicans CA127 after 48 hrs by broth microdilution method; conditions: CA127, 48 h; how it was run: as §1
Candida albicans [6] = test: Antifungal activity against Candida albicans CA132 after 48 hrs by broth microdilution method; conditions: CA132, 48 h; how it was run: as §1
Candida albicans [7] = test: Antifungal activity against Candida albicans CA10 after 48 hrs by broth microdilution method; conditions: CA10, 48 h; how it was run: as §1
Candida albicans [8] = test: Antifungal activity against Candida albicans CA135 after 48 hrs by broth microdilution method; conditions: CA135, 48 h; how it was run: as §1
Candida albicans [9] = test: Antifungal activity against Candida albicans CA137 after 48 hrs by broth microdilution method; conditions: CA137, 48 h; how it was run: as §1
Candida albicans [10] = test: Antifungal activity against Candida albicans CA138 after 48 hrs by broth microdilution method; conditions: CA138, 48 h; how it was run: as §1

`CC(=O)N1CCN(c2ccc(OCC3COC(Cn4ccnc4)(c4ccc(Cl)cc4Cl)O3)cc2)CC1` (stereo not given) [KETOCONAZOLE] was tested. Which MIC (Candida albicans [1]) did it give?
Its MIC is 0.031 µg/mL (≈ 0.0583 µM).

And the MIC (Candida albicans [2])?
Its MIC is 0.016 µg/mL (≈ 0.0301 µM).

What about the MIC (Candida albicans [3]) of the same compound?
The MIC was 0.062 µg/mL (≈ 0.117 µM).

What about the MIC (Candida albicans [4]) of the same compound?
The MIC was 0.062 µg/mL (≈ 0.117 µM).

And the MIC (Candida albicans [5])?
The MIC was 0.031 µg/mL (≈ 0.0583 µM).

And the MIC (Candida albicans [6])?
The MIC was 0.031 µg/mL (≈ 0.0583 µM).

And the MIC (Candida albicans [7])?
Its MIC is 16 µg/mL (≈ 30.1 µM).

And the MIC (Candida albicans [8])?
Its MIC is 16 µg/mL (≈ 30.1 µM).

What about the MIC (Candida albicans [9]) of the same compound?
Its MIC is 16 µg/mL (≈ 30.1 µM).

And the MIC (Candida albicans [10])?
The MIC was 16 µg/mL (≈ 30.1 µM).
